Reference: ChEMBL document CHEMBL1139922, “Discovery and structure-activity relationship studies of indole derivatives as liver X receptor (LXR) agonists” (Bioorg Med Chem Lett, 2007)

Assays:
THP-1 [1] = test: Ratio of induction of ABCA1 gene expression in THP1 cells at 10 uM to control; type: functional, Homo sapiens
[2] = molecular target: T1, Oxysterols receptor LXR-beta (Homo sapiens, UniProt P55055); test: Activation of LXRbeta co-transfected in COS7 cells with RXRalpha by reporter transactivation assay; type: functional, cell-based, COS-7
T1 sequence (P55055 whole entry): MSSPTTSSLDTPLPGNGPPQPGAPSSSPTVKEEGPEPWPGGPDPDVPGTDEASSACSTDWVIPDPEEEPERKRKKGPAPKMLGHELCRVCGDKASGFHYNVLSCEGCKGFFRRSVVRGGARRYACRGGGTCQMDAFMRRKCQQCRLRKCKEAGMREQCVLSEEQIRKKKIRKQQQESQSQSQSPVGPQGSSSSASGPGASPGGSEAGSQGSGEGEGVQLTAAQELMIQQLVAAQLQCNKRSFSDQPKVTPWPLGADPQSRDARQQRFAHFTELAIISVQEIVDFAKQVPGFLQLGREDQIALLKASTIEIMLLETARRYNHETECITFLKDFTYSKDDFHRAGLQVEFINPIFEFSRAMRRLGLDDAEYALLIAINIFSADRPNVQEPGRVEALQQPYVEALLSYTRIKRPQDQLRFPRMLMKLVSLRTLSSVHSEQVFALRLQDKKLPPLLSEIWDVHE
In short: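 Cells exposed to vehicle or compound for 16 h; LXR reporter activation read as luciferase activity in cell lysate. EC50 derived from means of quadruplicate samples, single experiment.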

HepG2 (Homo sapiens) = test: Ratio of induction of SREBP1c gene expression in HepG2 cells at 10 uM to control
THP-1 [3] = test: Ratio of induction of cholesterol efflux in THP1 cells at 10 uM to control after 18 hrs; type: functional, Homo sapiens
THP-1 [4] = test: Induction of cholesterol efflux in THP1 cells after 18 hrs; type: functional, cell-based; settings: Homo sapiens, THP-1, 18 h
[5] = molecular target: T1, Oxysterols receptor LXR-beta; test: Agonist activity at LXRbeta LBD by HTRF cofactor peptide recruitment assay; type: functional
HepG2 = test: Ratio of induction of lipogenesis in HepG2 cells at 10 uM to control after 24 hrs; type: functional, Homo sapiens
[6] = molecular target: T2, Oxysterols receptor LXR-alpha (Homo sapiens, UniProt Q13133); test: Agonist activity at LXRalpha LBD by HTRF cofactor peptide recruitment assay; type: functional
T2 sequence (Q13133 whole entry): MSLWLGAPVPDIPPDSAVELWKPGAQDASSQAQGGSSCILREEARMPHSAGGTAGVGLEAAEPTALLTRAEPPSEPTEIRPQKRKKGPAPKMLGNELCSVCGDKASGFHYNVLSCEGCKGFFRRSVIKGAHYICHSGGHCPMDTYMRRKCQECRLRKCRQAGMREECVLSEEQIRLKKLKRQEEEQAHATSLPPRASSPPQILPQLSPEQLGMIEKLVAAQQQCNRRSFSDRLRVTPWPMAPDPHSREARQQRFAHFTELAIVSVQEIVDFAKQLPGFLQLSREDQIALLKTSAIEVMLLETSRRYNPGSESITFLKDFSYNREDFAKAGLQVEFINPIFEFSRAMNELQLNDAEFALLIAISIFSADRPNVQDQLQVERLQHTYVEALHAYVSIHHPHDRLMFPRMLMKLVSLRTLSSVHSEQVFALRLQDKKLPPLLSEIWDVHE

Row | Compound | EC50 [5] [nM] | other results
1 | CC(C)(C)OC(=O)n1c(-c2ccc3c(c2)CC(NS(=O)(=O)c2ccccc2)C3)cc2ccccc21 (stereo unspecified) | 190 | Ratio (THP-1 [1]): 8.4; EC50 [2]: 65 nM; Ratio (HepG2 (Homo sapiens)): 3.1; Ratio (THP-1 [3]): 1.6; EC50 (THP-1 [4]): 680 nM; Ratio (HepG2): 3.1; EC50 [6]: 1500 nM
2 | CC(C)(C)OC(=O)n1c(-c2ccc3c(c2)CC(NS(=O)(=O)c2ccccc2)C3)cc2cc(O)ccc21 (stereo unspecified) | > 30000 | 
3 | CC(C)(C)OC(=O)n1c(-c2ccc3c(c2)CC(NS(=O)(=O)c2ccccc2)C3)cc2cc(F)ccc21 (stereo unspecified) | 1500 | 
4 | Cc1ccc2c(c1)cc(-c1ccc3c(c1)CC(NS(=O)(=O)c1ccccc1)C3)n2C(=O)OC(C)(C)C (stereo unspecified) | 18000 | 
5 | CC(C)(C)OC(=O)n1c(-c2ccc3c(c2)CC(NS(=O)(=O)c2ccccc2)C3)cc2ccc(O)cc21 (stereo unspecified) | 670 | 
6 | CC(C)(C)OC(=O)n1c(-c2ccc3c(c2)C[C@H](NS(=O)(=O)c2ccccc2)C3)cc2ccccc21 | 660 | 
7 | CC(C)(C)OC(=O)n1c(-c2ccc3c(c2)C[C@@H](NS(=O)(=O)c2ccccc2)C3)cc2ccccc21 | 130 | 
8 | O=S(=O)(NC1Cc2ccc(-c3cc4ccccc4[nH]3)cc2C1)c1ccccc1 (stereo unspecified) | > 30000 | 
9 | CCOC(=O)n1c(-c2ccc3c(c2)CC(NS(=O)(=O)c2ccccc2)C3)cc2ccccc21 (stereo unspecified) | 1600 | 
10 | CC(C)CCOC(=O)n1c(-c2ccc3c(c2)CC(NS(=O)(=O)c2ccccc2)C3)cc2ccccc21 (stereo unspecified) | 1300 | 
11 | CCCCC(C)COC(=O)n1c(-c2ccc3c(c2)CC(NS(=O)(=O)c2ccccc2)C3)cc2ccccc21 (stereo unspecified) | > 30000 | 
12 | O=S(=O)(NC1Cc2ccc(-c3cc4ccccc4n3S(=O)(=O)c3ccccc3)cc2C1)c1ccccc1 (stereo unspecified) | > 30000 | 
13 | O=C(C1CCCC1)n1c(-c2ccc3c(c2)CC(NS(=O)(=O)c2ccccc2)C3)cc2ccccc21 (stereo unspecified) | 900 | 
14 | CC(C)(C)CC(=O)n1c(-c2ccc3c(c2)CC(NS(=O)(=O)c2ccccc2)C3)cc2ccccc21 (stereo unspecified) | > 30000 | 
15 | Cn1c(-c2ccc3c(c2)CC(NS(=O)(=O)c2ccccc2)C3)cc2ccccc21 (stereo unspecified) | > 30000 | 
16 | CC(C)(C)OC(=O)Cn1c(-c2ccc3c(c2)CC(NS(=O)(=O)c2ccccc2)C3)cc2ccccc21 (stereo unspecified) | > 30000 | 
17 | O=S(=O)(NC1Cc2ccc(-c3cc4ccccc4n3CCCOCc3ccccc3)cc2C1)c1ccccc1 (stereo unspecified) | > 30000 | 
18 | O=S(=O)(NC1Cc2ccc(-c3cc4ccccc4n3CCc3ccccc3)cc2C1)c1ccccc1 (stereo unspecified) | > 10000 | 
19 | CC(C)(C)OC(=O)n1c(-c2ccc3c(c2)CC(NS(=O)(=O)c2ccc(-c4ccccc4)cc2)C3)cc2ccccc21 (stereo unspecified) | 2100 | 
20 | CC(C)(C)OC(=O)n1c(-c2ccc3c(c2)CC(NS(=O)(=O)c2ccc(Cl)cc2)C3)cc2ccccc21 (stereo unspecified) | 1160 | 
21 | Cc1ccc(S(=O)(=O)NC2Cc3ccc(-c4cc5ccccc5n4C(=O)OC(C)(C)C)cc3C2)cc1 (stereo unspecified) | 430 | 

Row | Compound | EC50 [5] [nM] | other results
22 | CC(C)(C)OC(=O)n1c(-c2ccc3c(c2)CC(NS(=O)(=O)c2ccc(C(F)(F)F)cc2)C3)cc2ccccc21 (stereo unspecified) | 730 | 
23 | Cc1cccc(S(=O)(=O)NC2Cc3ccc(-c4cc5ccccc5n4C(=O)OC(C)(C)C)cc3C2)c1 (stereo unspecified) | 1330 | 
24 | COc1cccc(S(=O)(=O)NC2Cc3ccc(-c4cc5ccccc5n4C(=O)OC(C)(C)C)cc3C2)c1 (stereo unspecified) | 960 | 
25 | CC(C)(C)OC(=O)n1c(-c2ccc3c(c2)CC(NS(=O)(=O)c2cccc(C#N)c2)C3)cc2ccccc21 (stereo unspecified) | 460 | 
26 | COC(=O)c1ccccc1S(=O)(=O)NC1Cc2ccc(-c3cc4ccccc4n3C(=O)OC(C)(C)C)cc2C1 (stereo unspecified) | 600 | 
27 | CC(C)(C)OC(=O)n1c(-c2ccc3c(c2)CC(NS(=O)(=O)c2ccccc2C(=O)O)C3)cc2ccccc21 (stereo unspecified) | 3350 | 
28 | CC(C)(C)OC(=O)n1c(-c2ccc3c(c2)CC(NS(=O)(=O)c2ccccc2)C3)cc2cc(OCc3ccccc3)ccc21 (stereo unspecified) | > 30000 | 
29 | COc1ccccc1S(=O)(=O)NC1Cc2ccc(-c3cc4ccccc4n3C(=O)OC(C)(C)C)cc2C1 (stereo unspecified) | 600 | 
30 | CC(C)(C)OC(=O)n1c(-c2ccc3c(c2)CC(NS(=O)(=O)c2ccccc2C(F)(F)F)C3)cc2ccccc21 (stereo unspecified) | 800 | 
31 | CC(C)(C)OC(=O)n1c(-c2ccc3c(c2)CC(NS(=O)(=O)c2ccccc2Cl)C3)cc2ccccc21 (stereo unspecified) | 760 | 
32 | CC(C)(C)OC(=O)n1c(-c2ccc3c(c2)CC(NC(=O)c2ccccc2)C3)cc2ccccc21 (stereo unspecified) | 190 | 
33 | COc1ccccc1C(=O)NC1Cc2ccc(-c3cc4ccccc4n3C(=O)OC(C)(C)C)cc2C1 (stereo unspecified) | 470 | 
34 | CC(C)(C)OC(=O)n1c(-c2ccc3c(c2)CC(NC(=O)c2ccccc2O)C3)cc2ccccc21 (stereo unspecified) | 530 | 
35 | CC(C)(C)OC(=O)n1c(-c2ccc3c(c2)CC(NS(=O)(=O)Cc2ccccc2)C3)cc2ccccc21 (stereo unspecified) | 520 | 
36 | CC(C)(C)OC(=O)n1c(-c2ccc3c(c2)CC(NC(=O)Nc2ccccc2)C3)cc2ccccc21 (stereo unspecified) | 1500 | 
37 | CCS(=O)(=O)NC1Cc2ccc(-c3cc4ccccc4n3C(=O)OC(C)(C)C)cc2C1 (stereo unspecified) | 400 | 
38 | CC(C)(C)COC(=O)n1c(-c2ccc3c(c2)CC(NS(=O)(=O)c2ccccc2)C3)cc2ccccc21 (stereo unspecified) | 1400 | 
39 | CC(C)(C)OC(=O)n1c(-c2ccc3c(c2)CC(NS(=O)(=O)c2ccccc2C#N)C3)cc2ccccc21 (stereo unspecified) | 60 | 
40 | CC(C)(C)OC(=O)n1c(-c2ccc3c(c2)CC(NS(=O)(=O)c2ccccc2F)C3)cc2ccccc21 (stereo unspecified) | 100 | 
41 | O=C(CC1CC1)n1c(-c2ccc3c(c2)CC(NS(=O)(=O)c2ccccc2)C3)cc2ccccc21 (stereo unspecified) | 1160 | 
42 | CC(C)(C)OC(=O)n1c(-c2ccc3c(c2)CC(NS(=O)(=O)c2ccccc2)C3)cc2c(OCc3ccccc3)cccc21 (stereo unspecified) | > 30000 | 

Row | Compound | EC50 [5] [nM] | other results
43 | CC(C)(C)OC(=O)n1c(-c2ccc3c(c2)CC(NC(=O)c2ccccc2F)C3)cc2ccccc21 (stereo unspecified) | 170 | 
44 | CC(C)(C)OC(=O)n1c(-c2ccc3c(c2)CC(NS(=O)(=O)c2ccccc2)C3)cc2c(O)cccc21 (stereo unspecified) | > 30000 | 
45 | CC(C)(C)OC(=O)n1c(-c2ccc3c(c2)CC(NS(=O)(=O)c2ccccc2)C3)cc2cc(C#N)ccc21 (stereo unspecified) | 26000 | 
46 | CC(C)(C)OC(=O)n1c(-c2ccc3c(c2)CC(NS(=O)(=O)c2cccc(Cl)c2)C3)cc2ccccc21 (stereo unspecified) | 1810 | 
47 | Cc1ccccc1S(=O)(=O)NC1Cc2ccc(-c3cc4ccccc4n3C(=O)OC(C)(C)C)cc2C1 (stereo unspecified) | 200 | 
48 | CCCCCC(=O)n1c(-c2ccc3c(c2)CC(NS(=O)(=O)c2ccccc2)C3)cc2ccccc21 (stereo unspecified) | 2100 | 
49 | O=S(=O)(NC1Cc2ccc(-c3cc4ccccc4n3Cc3ccccc3)cc2C1)c1ccccc1 (stereo unspecified) | > 30000 | 
50 | CC(C)(C)OC(=O)n1c(-c2ccc3c(c2)CC(NS(=O)(=O)c2ccc(-c4ccon4)s2)C3)cc2ccccc21 (stereo unspecified) | 670 | Ratio (THP-1 [1]): 7.5; EC50 [2]: 336 nM; Ratio (HepG2 (Homo sapiens)): 2.1; Ratio (THP-1 [3]): 1.7; EC50 (THP-1 [4]): 590 nM; Ratio (HepG2): 1.2; EC50 [6]: > 30000 nM
51 | Cc1ccc2cc(-c3ccc4c(c3)CC(NS(=O)(=O)c3ccccc3)C4)n(C(=O)OC(C)(C)C)c2c1 (stereo unspecified) | 300 | 
52 | COC(=O)n1c(-c2ccc3c(c2)CC(NS(=O)(=O)c2ccccc2)C3)cc2ccccc21 (stereo unspecified) | > 30000 | 
53 | CC(C)(C)OC(=O)n1c(-c2ccc3c(c2)CC(NS(=O)(=O)c2ccccc2)C3)cc2ccc(OCc3ccccc3)cc21 (stereo unspecified) | > 30000 | 
54 | COc1ccc2c(c1)cc(-c1ccc3c(c1)CC(NS(=O)(=O)c1ccccc1)C3)n2C(=O)OC(C)(C)C (stereo unspecified) | 28000 | 
55 | COc1ccc2cc(-c3ccc4c(c3)CC(NS(=O)(=O)c3ccccc3)C4)n(C(=O)OC(C)(C)C)c2c1 (stereo unspecified) | 1600 | 
56 | CCc1ccc(S(=O)(=O)NC2Cc3ccc(-c4cc5ccccc5n4C(=O)OC(C)(C)C)cc3C2)cc1 (stereo unspecified) | 650 | 
57 | Cc1noc(C)c1S(=O)(=O)NC1Cc2ccc(-c3cc4ccccc4n3C(=O)OC(C)(C)C)cc2C1 (stereo unspecified) | 130 | 
58 | COc1ccc(Cn2c(-c3ccc4c(c3)CC(NS(=O)(=O)c3ccccc3)C4)cc3ccccc32)cc1 (stereo unspecified) | > 30000 | 
59 | CC(C)(C)OC(=O)n1c(-c2ccc3c(c2)CC(NS(C)(=O)=O)C3)cc2ccccc21 (stereo unspecified) | 210 | 
60 | O=C(O)Cc1cccc(OCCCN(Cc2cccc(C(F)(F)F)c2Cl)CC(c2ccccc2)c2ccccc2)c1 | 35 | Ratio (THP-1 [1]): 10.7; Ratio (HepG2 (Homo sapiens)): 5.2; Ratio (THP-1 [3]): 1.8; EC50 (THP-1 [4]): 10 nM; Ratio (HepG2): 2.7; EC50 [6]: 367 nM
61 | O=S(=O)(c1ccccc1)N(CC(F)(F)F)c1ccc(C(O)(C(F)(F)F)C(F)(F)F)cc1 [T091317] |  | EC50 (THP-1 [4]): 33 nM
